Source: ChEMBL document CHEMBL4014343 (J Med Chem, 2017)
Activity calls are given as the source filed them. The calls are words filed in the database; no cut-off is given here.

Legend:
[1] = system: OVCAR-3; experiment: Growth inhibition of human OVCAR3 cells incubated for 48 hrs by sulforhodamine B assay; format: functional, cell-based
[2] = system: ACHN; experiment: Growth inhibition of human ACHN cells incubated for 48 hrs by sulforhodamine B assay; format: functional, cell-based
[3] = system: U-251; experiment: Growth inhibition of human U251 cells incubated for 48 hrs by sulforhodamine B assay; format: functional, cell-based
Summary of the method: (§1)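 NCI-60 panel growth inhibition, run by the U.S. National Cancer Institute; GI50 values are means of two test series.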

[4] = system: SF-268; experiment: Growth inhibition of human SF268 cells incubated for 48 hrs by sulforhodamine B assay; format: functional, cell-based
[5] = system: COLO 205; experiment: Growth inhibition of human COLO205 cells incubated for 48 hrs by sulforhodamine B assay; format: functional, cell-based
[6] = system: DU-145; experiment: Growth inhibition of human DU145 cells incubated for 48 hrs by sulforhodamine B assay; format: functional, cell-based
[7] = system: OVCAR-8; experiment: Growth inhibition of human OVCAR8 cells incubated for 48 hrs by sulforhodamine B assay; format: functional, cell-based
[8] = system: NCI-H226; experiment: Growth inhibition of human NCI-H226 cells incubated for 48 hrs by sulforhodamine B assay; format: functional, cell-based
[9] = system: PC-3; experiment: Growth inhibition of human PC3 cells incubated for 48 hrs by sulforhodamine B assay; format: functional, cell-based
[10] = system: MOLT-4; experiment: Growth inhibition of human MOLT4 cells incubated for 48 hrs by sulforhodamine B assay; format: functional, cell-based
[11] = system: SN12C; experiment: Growth inhibition of human SN12C cells incubated for 48 hrs by sulforhodamine B assay; format: functional, cell-based
[12] = system: HOP-92; experiment: Growth inhibition of human HOP92 cells incubated for 48 hrs by sulforhodamine B assay; format: functional, cell-based
[13] = system: LOX IMVI; experiment: Growth inhibition of human LOXIMVI cells incubated for 48 hrs by sulforhodamine B assay; format: functional, cell-based
[14] = system: SNB-75; experiment: Growth inhibition of human SNB75 cells incubated for 48 hrs by sulforhodamine B assay; format: functional, cell-based
[15] = system: SW-620; experiment: Growth inhibition of human SW620 cells incubated for 48 hrs by sulforhodamine B assay; format: functional, cell-based; summary of the method: as §1
[16] = system: A498; experiment: Growth inhibition of human A498 cells incubated for 48 hrs by sulforhodamine B assay; format: functional, cell-based
[17] = system: NCI/ADR-RES; experiment: Growth inhibition of human NCI/ADR-RES cells incubated for 48 hrs by sulforhodamine B assay; format: functional, cell-based
[18] = target: T1, Insulin-like growth factor 1 receptor (Homo sapiens, UniProt P08069); experiment: Inhibition of IGF1R in human MCF7 cells assessed as reduction in Akt phosphorylation at Ser473 residue at 1 uM after 15 mins by immunoblot analysis; format: cell-based
T1 sequence (P08069 31-736 limits assumed): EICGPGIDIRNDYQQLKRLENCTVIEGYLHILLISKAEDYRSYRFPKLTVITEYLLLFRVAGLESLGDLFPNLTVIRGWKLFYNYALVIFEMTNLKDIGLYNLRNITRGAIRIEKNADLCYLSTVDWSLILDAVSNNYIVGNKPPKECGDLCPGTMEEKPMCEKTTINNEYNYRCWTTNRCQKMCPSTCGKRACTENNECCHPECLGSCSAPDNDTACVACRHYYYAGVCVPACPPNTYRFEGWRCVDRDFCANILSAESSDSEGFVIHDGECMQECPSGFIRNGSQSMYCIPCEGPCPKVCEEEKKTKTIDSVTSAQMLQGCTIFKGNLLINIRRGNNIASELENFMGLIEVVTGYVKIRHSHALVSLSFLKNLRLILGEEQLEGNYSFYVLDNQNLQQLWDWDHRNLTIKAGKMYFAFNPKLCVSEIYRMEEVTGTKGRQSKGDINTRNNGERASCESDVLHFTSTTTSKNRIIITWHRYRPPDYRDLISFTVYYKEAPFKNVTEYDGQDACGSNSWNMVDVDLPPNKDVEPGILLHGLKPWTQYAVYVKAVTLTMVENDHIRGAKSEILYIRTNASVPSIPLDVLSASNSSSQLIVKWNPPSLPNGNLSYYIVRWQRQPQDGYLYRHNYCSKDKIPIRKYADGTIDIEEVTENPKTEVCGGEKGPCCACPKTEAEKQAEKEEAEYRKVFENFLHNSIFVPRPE
T1 sequence (P08069 741-1367 limits assumed): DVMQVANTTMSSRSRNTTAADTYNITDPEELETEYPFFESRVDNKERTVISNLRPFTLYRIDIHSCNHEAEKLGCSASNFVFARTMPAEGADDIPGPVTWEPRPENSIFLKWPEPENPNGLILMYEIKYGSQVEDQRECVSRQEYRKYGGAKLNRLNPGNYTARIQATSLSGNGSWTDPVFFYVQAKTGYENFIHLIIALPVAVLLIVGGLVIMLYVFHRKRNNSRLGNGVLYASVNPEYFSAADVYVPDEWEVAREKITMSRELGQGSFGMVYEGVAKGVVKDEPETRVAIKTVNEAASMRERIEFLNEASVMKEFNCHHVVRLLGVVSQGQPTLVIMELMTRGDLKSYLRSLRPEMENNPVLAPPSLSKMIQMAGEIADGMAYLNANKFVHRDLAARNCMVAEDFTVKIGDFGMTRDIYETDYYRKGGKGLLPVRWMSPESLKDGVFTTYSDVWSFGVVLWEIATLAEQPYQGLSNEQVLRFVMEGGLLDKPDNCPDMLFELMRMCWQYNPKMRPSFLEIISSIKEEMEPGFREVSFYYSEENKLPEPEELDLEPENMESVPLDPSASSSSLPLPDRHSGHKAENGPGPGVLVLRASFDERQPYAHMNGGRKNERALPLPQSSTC
Summary of the method: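 MCF7 exposed to 1 μM and harvested at 15 min, 30 min, 1, 4 and 6 h; lysates immunoblotted with p-Akt (S473) antibody.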

[19] = system: 786-0; experiment: Growth inhibition of human 786-0 cells incubated for 48 hrs by sulforhodamine B assay; format: functional, cell-based
[20] = system: SK-MEL-2; experiment: Growth inhibition of human SK-MEL-2 cells incubated for 48 hrs by sulforhodamine B assay; format: functional, cell-based
[21] = system: NCI-H522; experiment: Growth inhibition of human NCI-H522 cells incubated for 48 hrs by sulforhodamine B assay; format: functional, cell-based
[22] = system: NCI-H23; experiment: Growth inhibition of human NCI-H23 cells incubated for 48 hrs by sulforhodamine B assay; format: functional, cell-based
[23] = target: T2, Aurora kinase C (Homo sapiens) (UniProt Q9UQB9); experiment: Inhibition of human N-terminal GST-tagged Aurora B (M1 to S27 residues) expressed in sf9 cells at 1 uM using CDC25C-derived peptide as substrate by filter binding assay
T2 sequence (whole entry): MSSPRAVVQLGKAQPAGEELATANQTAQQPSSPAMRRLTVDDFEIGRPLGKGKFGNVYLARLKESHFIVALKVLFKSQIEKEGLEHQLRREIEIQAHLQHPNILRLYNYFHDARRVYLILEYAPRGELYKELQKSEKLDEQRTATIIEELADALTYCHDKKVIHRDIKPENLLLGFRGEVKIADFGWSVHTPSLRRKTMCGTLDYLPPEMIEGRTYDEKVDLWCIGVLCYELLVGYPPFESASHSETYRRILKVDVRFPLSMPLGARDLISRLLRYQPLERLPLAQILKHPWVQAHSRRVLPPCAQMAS
Summary of the method: (§2)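 Single-point profiling at 1 μM in a 22-kinase panel, performed externally by ProQinase; activity read as residual percent of control.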

[24] = system: UACC-257; experiment: Growth inhibition of human UACC257 cells incubated for 48 hrs by sulforhodamine B assay; format: functional, cell-based; summary of the method: as §1
[25] = system: UACC-62; experiment: Growth inhibition of human UACC62 cells incubated for 48 hrs by sulforhodamine B assay; format: functional, cell-based; summary of the method: as §1
[26] = system: RPMI-8226; experiment: Growth inhibition of human RPMI8226 cells incubated for 48 hrs by sulforhodamine B assay; format: functional, cell-based
[27] = system: MCF7; experiment: Induction of apoptosis in human MCF7 cells at 0.5 uM after 24 hrs by Annexin V-FITC/propidium iodide staining based FACS analysis; format: functional, cell-based
Summary of the method: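 MCF7 grown 24 h in DMEM/10% FBS/1% PS, exposed 24 h, pelleted, stained with FITC-annexin V in HEPES binding buffer (pH 7.4, 1.8 mM CaCl2) 15 min dark at rt, then PI 10 min, analysed by flow cytometry; bortezomib positive control.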

[28] = system: MDA-MB-435; experiment: Growth inhibition of human MDA-MB-435 cells incubated for 48 hrs by sulforhodamine B assay; format: functional, cell-based
[29] = target: T1, Insulin-like growth factor 1 receptor; experiment: Inhibition of IGF1R in human HeLa cells assessed as reduction in Akt phosphorylation at Ser473 residue after 24 hrs by immunoblot analysis; format: cell-based
Summary of the method: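 Cells in their medium with 10% FBS exposed to rising concentrations for 24 h; whole-cell lysates immunoblotted for p-Akt (S473) and total Akt; PI3K inhibitor at 10 μM as positive control.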

[30] = target: T1, Insulin-like growth factor 1 receptor; experiment: Inhibition of IGF1R phosphorylation at Tyr1161 residue in human MCF7 cells at 1 uM after 1 hr by Hoechst 33258 staining based immunohistochemical analysis; format: cell-based
Summary of the method: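 MCF7 treated 1 h (test agent 1 μM; PI3K inhibitor 10 μM; 0.1% DMSO mock), fixed in 4% PFA 15 min, permeabilised/blocked, anti-p-IGF-1R Y1161 (1:200) overnight at 4 °C, Alexa 594 secondary 1 h, nuclei with Hoechst 33258 (1 μg/mL).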

[31] = system: M14; experiment: Growth inhibition of human M14 cells incubated for 48 hrs by sulforhodamine B assay; format: functional, cell-based
[32] = target: Aurora kinase B (Homo sapiens) (UniProt Q96GD4); experiment: Inhibition of human N-terminal GST/His6-tagged Aurora B (A2 to A344 residues) expressed in sf9 cells at 1 uM using tetra(LRRLSLG) as substrate by filter binding assay; summary of the method: as §2
Sequence of Aurora kinase B (Homo sapiens) (Q96GD4 whole entry, the tested form may be a part): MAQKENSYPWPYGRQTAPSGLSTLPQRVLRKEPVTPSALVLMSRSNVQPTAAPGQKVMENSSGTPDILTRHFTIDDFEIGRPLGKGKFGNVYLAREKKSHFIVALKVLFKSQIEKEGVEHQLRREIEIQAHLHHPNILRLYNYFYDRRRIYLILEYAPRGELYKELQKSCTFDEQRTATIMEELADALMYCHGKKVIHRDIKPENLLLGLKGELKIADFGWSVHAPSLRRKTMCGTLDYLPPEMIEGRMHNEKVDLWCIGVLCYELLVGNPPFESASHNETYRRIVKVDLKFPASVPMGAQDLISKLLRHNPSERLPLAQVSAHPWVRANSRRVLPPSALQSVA

[33] = system: MDA-MB-468; experiment: Growth inhibition of human MDA-MB-468 cells incubated for 48 hrs by sulforhodamine B assay; format: functional, cell-based
[34] = system: SK-MEL-5; experiment: Growth inhibition of human SK-MEL-5 cells incubated for 48 hrs by sulforhodamine B assay; format: functional, cell-based
[35] = system: SF-539; experiment: Growth inhibition of human SF539 cells incubated for 48 hrs by sulforhodamine B assay; format: functional, cell-based
[36] = system: SK-MEL-28; experiment: Growth inhibition of human SK-MEL-28 cells incubated for 48 hrs by sulforhodamine B assay; format: functional, cell-based
[37] = system: Hs-578T; experiment: Growth inhibition of human Hs 578T cells incubated for 48 hrs by sulforhodamine B assay; format: functional, cell-based

CN1CCN(CCO/N=C2/C(=C3/C(=O)Nc4ccccc43)Nc3ccccc32)CC1
growth inhibition (GI) [1]: Active | growth inhibition (GI) [2]: Active | growth inhibition (GI) [3]: Active | growth inhibition (GI) [4]: Active | growth inhibition (GI) [5]: Active | growth inhibition (GI) [6]: Active | growth inhibition (GI) [7]: Active | growth inhibition (GI) [8]: Active | growth inhibition (GI) [9]: Active | growth inhibition (GI) [10]: Active | growth inhibition (GI) [11]: Active | growth inhibition (GI) [12]: Active | growth inhibition (GI) [13]: Active | growth inhibition (GI) [14]: Active | growth inhibition (GI) [15]: Active | growth inhibition (GI) [16]: Active | growth inhibition (GI) [17]: Active | inhibition [18]: Active | growth inhibition (GI) [19]: Active | growth inhibition (GI) [20]: Active | growth inhibition (GI) [21]: Active | growth inhibition (GI) [22]: Active | inhibition [23]: inactive | growth inhibition (GI) [24]: Active | growth inhibition (GI) [25]: Active | growth inhibition (GI) [26]: Active | Activity [27]: Active | growth inhibition (GI) [28]: Active | inhibition [29]: Dose-dependent effect | inhibition [30]: Active | growth inhibition (GI) [31]: Active | inhibition [32]: inactive | growth inhibition (GI) [33]: Active | growth inhibition (GI) [34]: Active | growth inhibition (GI) [35]: Active | growth inhibition (GI) [36]: Active | growth inhibition (GI) [37]: Active
